KLK5 inh – inhibitors of human kallikrein 5. Q9Y337. recombinant hK5, fluorogenic AMC substrate cleavage. inhibition, % at 5 µM. 210,000 compounds, 0.59% hits. AID 873;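 active = inhibition of 40% or more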
Thrombin inh – blocks human thrombin protease activity. P00734. alpha-thrombin, Boc-VPR-AMC fluorogenic substrate cleavage. inhibition, % at 5 µM. 220,000 compounds, 0.26% hits. AID 1046;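 active = inhibition at or above 40%; inactive = inhibition below 40%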
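Test system: human alpha-thrombin protein / Dosing: one concentration per compound, 5 µM, with 0.2% DMSO / Medium: pH 7.5 Tris-saline with Tween 20 / Benchmarks: no-compound enzyme wells and no-enzyme blanks / Read-out basis: percent inhibition of thrombin substrate cleavage / Timing: reaction at room temperature / Measured by: fluorescence, ex 355 nm, em 460 nm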
FXIa inh – inhibitors of human coagulation factor XIa. AID 798. 220,000 compounds, 0.14% hits. P03951. inhibition, % at 5 µM. purified FXIa, Boc-Glu-Ala-Arg-AMC fluorogenic substrate;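 active = inhibition of at least 40%; inactive = inhibition below 40%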;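 also: fluorescence of freed AMC excited at 355 nm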
FXIIa inh – inhibitors of human coagulation factor XIIa. purified FXIIa, Boc-QGR-AMC fluorogenic substrate, 2 h. AID 800. 220,000 compounds, 0.3% hits. inhibition, % at 5 µM; in the data active = inhibition above about 40%
Target sequence (P00748 20-372 limits assumed): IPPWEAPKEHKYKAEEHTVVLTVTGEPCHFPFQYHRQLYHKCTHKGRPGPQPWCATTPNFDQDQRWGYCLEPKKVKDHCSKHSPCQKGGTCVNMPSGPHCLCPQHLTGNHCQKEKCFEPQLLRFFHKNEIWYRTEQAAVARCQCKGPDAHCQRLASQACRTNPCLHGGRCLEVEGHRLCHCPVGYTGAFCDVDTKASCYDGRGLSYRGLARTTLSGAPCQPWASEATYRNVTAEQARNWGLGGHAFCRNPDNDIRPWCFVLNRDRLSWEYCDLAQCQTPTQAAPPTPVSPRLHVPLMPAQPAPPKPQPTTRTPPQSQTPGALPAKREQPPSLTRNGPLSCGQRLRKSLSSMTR
Target sequence (P00748 373-615 limits assumed): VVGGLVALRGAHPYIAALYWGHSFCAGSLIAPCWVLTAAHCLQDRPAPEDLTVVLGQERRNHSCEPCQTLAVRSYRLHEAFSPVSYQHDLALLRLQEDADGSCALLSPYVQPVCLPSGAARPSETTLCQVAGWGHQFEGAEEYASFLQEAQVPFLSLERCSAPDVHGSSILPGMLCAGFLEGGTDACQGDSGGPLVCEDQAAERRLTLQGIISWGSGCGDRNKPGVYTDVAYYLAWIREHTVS
Furin inh – inhibitors of human furin; P09958; purified furin, fluorogenic substrate cleavage; inhibition, % at 20 µM or 30 µM; 220,000 compounds, 0.061% hits; AID 463115; in the data active = inhibition above about 25%
m-calpain inh – inhibitors of pig calpain II. AID 1236. inhibition, % at 16 µM. purified calpain II, fluorogenic peptide substrate, 30 min. 220,000 compounds, 0.37% hits;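 active = inhibition above about 50%, limit read from the data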
Numbers stand for hits. Compounds with a hit are over-represented: about 1.4% of the library has one in this group of screens.

N#Cc1nc(COc2ccc(Br)cc2)oc1NCCN1CCOCC1 was read as KLK5 inh 45, Thrombin inh inactive, FXIa inh inactive, FXIIa inh inactive, Furin inh inactive and m-calpain inh inactive.
COC(=O)C(=Cc1ccccc1[N+](=O)[O-])C(=O)OC was read as KLK5 inh inactive, Thrombin inh inactive, FXIa inh inactive, FXIIa inh inactive, Furin inh inactive and m-calpain inh inactive.
For NCCCC[C@H](NC(=O)C1CCNCC1)c1nnc(CN)o1 the results were KLK5 inh inactive, Thrombin inh inactive, FXIa inh inactive, FXIIa inh inactive, Furin inh inactive and m-calpain inh inactive.
Screening Cc1cccc(C)c1NC(=S)N/N=C/c1c(Cl)cccc1Cl returned KLK5 inh inactive, Thrombin inh 50.1, FXIa inh inactive, FXIIa inh inactive, Furin inh inactive and m-calpain inh inactive.
For Cc1nn(C)c(C)c1/C=C(/C(=O)C(C)(C)C)n1cncn1 the results were KLK5 inh inactive, Thrombin inh inactive, FXIa inh inactive, FXIIa inh inactive, Furin inh inactive and m-calpain inh inactive.
`O=C(Oc1ccc(=O)n(-c2ccccc2)n1)c1ccc(Cl)cc1` gave KLK5 inh inactive, Thrombin inh inactive, FXIa inh 51, FXIIa inh inactive, Furin inh inactive and m-calpain inh inactive.
Screening O=C(NC1CCCC1)C1CCN(C(=O)c2ccc(-c3ccccc3)cc2)CC1 returned KLK5 inh inactive, Thrombin inh inactive, FXIa inh inactive, FXIIa inh inactive, Furin inh inactive and m-calpain inh inactive.
Screening CCCCCNC(=O)C1CC(=O)OC12CCCCC2 (stereo not given) returned KLK5 inh inactive, Thrombin inh inactive, FXIa inh inactive, FXIIa inh inactive, Furin inh inactive and m-calpain inh inactive.
Screening COc1ccc(-c2cc3cc(OC)c(OC)cc3c(C)n2)cc1 returned KLK5 inh inactive, Thrombin inh inactive, FXIa inh inactive, FXIIa inh inactive, Furin inh inactive and m-calpain inh inactive.
Cc1ccc(NC(=S)NC(=O)c2ccccc2)cc1NC(=S)NC(=O)c1ccccc1 was read as KLK5 inh inactive, Thrombin inh inactive, FXIa inh inactive, FXIIa inh inactive, Furin inh inactive and m-calpain inh inactive.
Screening C=CCn1c(O)c(N=NC(=S)Nc2ccccc2F)c2cc(S(=O)(=O)N3CCOCC3)ccc21 returned KLK5 inh inactive, Thrombin inh inactive, FXIa inh inactive, FXIIa inh 55, Furin inh inactive and m-calpain inh inactive.
`S=C(NCCc1ccccc1)Nc1ccc(Br)cn1` gave KLK5 inh 52, Thrombin inh inactive, FXIa inh 40, FXIIa inh inactive, Furin inh inactive and m-calpain inh inactive.
Screening CCCc1nc(NC(C)=O)c(C#N)c(-c2ccco2)c1CC returned KLK5 inh inactive, Thrombin inh 40, FXIa inh inactive, FXIIa inh inactive, Furin inh inactive and m-calpain inh inactive.
Screening CN(C)c1cccc(C(=O)OCC(=O)Nc2ccccc2Cl)c1 returned KLK5 inh inactive, Thrombin inh inactive, FXIa inh inactive, FXIIa inh inactive, Furin inh inactive and m-calpain inh 56.
`Cc1ccc(SCCNC(=O)/C=C/c2ccc([N+](=O)[O-])cc2)cc1` gave KLK5 inh inactive, Thrombin inh inactive, FXIa inh inactive, FXIIa inh inactive, Furin inh inactive and m-calpain inh inactive.
For CCOC(=O)CCCNC(=O)CCNC(=O)c1ccc(OC(C)C)cc1 the results were KLK5 inh 40.2, Thrombin inh inactive, FXIa inh inactive, FXIIa inh inactive, Furin inh inactive and m-calpain inh inactive.
Screening NS(=O)(=O)c1cccc(NC(=O)COC(=O)CN2C(=O)C3CC=CCC3C2=O)c1 (stereo not given) returned KLK5 inh inactive, Thrombin inh inactive, FXIa inh inactive, FXIIa inh inactive, Furin inh inactive and m-calpain inh inactive.
O=C(OCc1ccccc1)/C(=C/c1cccc2ccccc12)NC(=O)c1ccccc1 was read as KLK5 inh 47, Thrombin inh inactive, FXIa inh inactive, FXIIa inh inactive, Furin inh inactive and m-calpain inh inactive.
For O=C(CSCc1ccccc1Br)N/N=C/c1ccccc1C(=O)O the results were KLK5 inh inactive, Thrombin inh inactive, FXIa inh inactive, FXIIa inh inactive, Furin inh inactive and m-calpain inh inactive.
CCOC(=O)N1CCC2(CC1)C(C#N)=C(N)Oc1n[nH]c(CSc3ccc(C)cc3)c12 was read as KLK5 inh inactive, Thrombin inh inactive, FXIa inh inactive, FXIIa inh inactive, Furin inh inactive and m-calpain inh 91.
O=C(O)c1ccccc1SCC(=O)N1CCCCC1 was read as KLK5 inh inactive, Thrombin inh inactive, FXIa inh inactive, FXIIa inh inactive, Furin inh inactive and m-calpain inh inactive.
Screening Cc1ccc(C2C=C(c3ccccc3)Nc3nc(N4C(=O)CCC4=O)nn32)cc1 (stereo not given) returned KLK5 inh inactive, Thrombin inh 48, FXIa inh inactive, FXIIa inh inactive, Furin inh inactive and m-calpain inh inactive.
For CCOc1ccc(N(CC(=O)Nc2cccc(F)c2)S(=O)(=O)c2c(C)noc2C)cc1 the results were KLK5 inh 42, Thrombin inh inactive, FXIa inh inactive, FXIIa inh 45, Furin inh inactive and m-calpain inh inactive.
`O=C(c1cccc(Oc2ccccc2)c1)N1CCN(c2ccccn2)CC1` gave KLK5 inh inactive, Thrombin inh inactive, FXIa inh inactive, FXIIa inh inactive, Furin inh inactive and m-calpain inh inactive.
N#Cc1nc(COc2ccc(F)cc2)oc1NCCN1CCOCC1 was read as KLK5 inh inactive, Thrombin inh inactive, FXIa inh inactive, FXIIa inh inactive, Furin inh inactive and m-calpain inh inactive.
CCn1c(C)c(P(c2ccccc2)c2ccccc2)[n+]2ccccc12 was read as KLK5 inh inactive, Thrombin inh inactive, FXIa inh inactive, FXIIa inh inactive, Furin inh inactive and m-calpain inh inactive.
COc1cccc(N2CCN(C3CC(=O)N(c4ccc(F)c(Cl)c4)C3=O)CC2)c1 (stereo not given) was read as KLK5 inh 44, Thrombin inh inactive, FXIa inh inactive, FXIIa inh inactive, Furin inh inactive and m-calpain inh inactive.
For CSc1ccccc1C(=O)C1CCCN(C(=O)c2csnn2)C1 (stereo not given) the results were KLK5 inh inactive, Thrombin inh inactive, FXIa inh inactive, FXIIa inh inactive, Furin inh inactive and m-calpain inh inactive.
Screening CCSc1nnc(-c2cnn(-c3ccccc3)c2-n2cccc2)n1C returned KLK5 inh inactive, Thrombin inh inactive, FXIa inh inactive, FXIIa inh inactive, Furin inh inactive and m-calpain inh inactive.
`COCCNc1nc2c(c(=O)n(Cc3ccc(OC)cc3)c(=O)n2C)n1C` gave KLK5 inh inactive, Thrombin inh inactive, FXIa inh inactive, FXIIa inh inactive and Furin inh inactive.
Screening Cc1cc(=O)oc2cc(NC(=O)CC3(CC(=O)O)CCCC3)ccc12 returned KLK5 inh 52, Thrombin inh inactive, FXIa inh inactive, FXIIa inh inactive, Furin inh inactive and m-calpain inh inactive.
